The whole screen tested about 190,000 compounds, of which about 590 (0.31%) were called active. The sample holds actives, similar compounds and a random draw of the others, so the mix is not that of the screen.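 Rule for the calls: active = nuclear translocation activity above 50% at 5 µM, with a well cell count of 50 or more; inconclusive = wells under 50 cells across six images, flagged as toxic; inactive = the rest.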

The experiment in a line: beta-catenin nuclear localization change in HeLa – imaging, HeLa cells, immunofluorescence, high-content, primary screen (AID 1665).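 For nuclear translocation activity: per-cell ratio of nuclear to cytoplasmic median beta-catenin stain intensity; plate controls were DMSO negative control for no effect and GSK-3 inhibitor IX positive control for full effect.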 Particulars: at 5 µM; cell count: HeLa beta-catenin nuclear translocation, measured here: cell count, cytotoxicity flag; nuclear translocation activity: stronger effect = higher value. Summed up:
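Test system: human HeLa cell line; Doses: 5 µM primary, 0.02–20 µM confirmation; Incubation: 24 h compound exposure, 37°C; Detection: beta-catenin immunofluorescence imaging with DAPI; Read-out: beta-catenin nuclear/cytoplasmic ratio, % activation.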
Consider `COc1ccccc1/C=N\Nc1cc(C)nc(-n2nc(C)cc2C)n1`, for which the cell count was 900 cells and the nuclear translocation activity was 0.7% (inactive).
For `Nc1nnnn1/N=C/c1cc([N+](=O)[O-])ccc1O`, in that order: 1250 cells and 2.2% (inactive).
Turning to `NS(=O)(=O)c1ccc(NC2=CC(c3ccc(F)cc3)N(c3ccc(S(N)(=O)=O)cc3)C2=O)cc1` (stereo not given), the cell count amounted to 1320 cells and the nuclear translocation activity is 0.9% (inactive).
In the same order, the values of `Nc1nonc1-c1nc2ccccc2n1Cc1ccc(F)cc1` are 778 cells and -0.5% (inactive).
On to `Cc1cnc(NC(=O)CSc2nnc(-c3ccc(Cl)cc3Cl)n2N)s1`, for which the cell count was found to be 1100 cells and the nuclear translocation activity is -0.9% (inactive).
`Cc1cc(=O)oc2cc(OCC3CC(c4ccccc4Cl)=NO3)ccc12` (stereo not given): the cell count turned out to be 228 cells and the nuclear translocation activity was 168% (active).
For `CC(=O)NC(=S)Nc1ccc(NC(=S)NC(=O)c2ccc([N+](=O)[O-])cc2)cc1`, in that order: 1350 cells and -0.9% (inactive).
In the same order, the values of `CN(C)/C=C(/C(=O)c1ccc(Cl)c(Cl)c1)c1nnnn1-c1ccccc1` are 1260 cells and 0% (inactive).
In the same order, the values of `COc1ccc(C)c(Cn2c(-c3nonc3N)nc3ccccc32)c1` are 720 cells and 101% (active).
As to `CCOC(=O)c1cc(NC(=O)c2cccnc2)cc(C(=O)OCC)c1`, the cell count came out at 1120 cells and the nuclear translocation activity was 0.3% (inactive).
For the compound `CCOC(=O)CSC1=C(C#N)C(c2sccc2C)CC(=O)N1` (stereo not given), the cell count was determined as 658 cells and the nuclear translocation activity was 69% (active).
For `Cc1cc(CO)nn1-c1ccc([N+](=O)[O-])cc1`, in that order: 1190 cells and -2.5% (inactive).
As to `COc1ccc(C(CC(=O)N2CCN(c3ccccc3)CC2)c2c(O)cc(OC)cc2OC)cc1` (stereo not given), the cell count came to 1050 cells and the nuclear translocation activity is 0.9% (inactive).
For `COc1ccc(Nc2cc(C)nc(-n3nc(C)cc3C)n2)cc1`, in that order: 451 cells and 249% (active).
As to `C=CCNC(=S)N1CCc2[nH]c3ccccc3c2C1`, the cell count stood at 1340 cells and the nuclear translocation activity was 0.9% (inactive).
In the same order, the values of `Cc1cc(N/N=C\c2ccc(Br)cc2)nc(-n2nc(C)cc2C)n1` are 1430 cells and -1.3% (inactive).
For `CCc1nc2sc3c(Cl)ncnc3c2c2c1CCCC2`, in that order: 1350 cells and -1.6% (inactive).
In the same order, the values of `Cc1ccc(C(=O)N/C(=C\c2ccco2)C(=O)NC2CCS(=O)(=O)C2)cc1` (stereo not given) are 1360 cells and -0.2% (inactive).
In the case of `COc1ccc(CCNC(=O)C(=O)NCC2CCNCC2)cc1OC`, the cell count came out at 1380 cells and the nuclear translocation activity was -1.5% (inactive).
In the same order, the values of `O=C(NN1C(=O)C2CCCCC2C1=O)c1ccco1` (stereo not given) are 1260 cells and 0.6% (inactive).
For `Cc1ccc(C(=O)NNC(=O)c2cc3cc4ccccc4nc3s2)cc1`, in that order: 719 cells and 80.3% (active).
For the compound `CCS(=O)(=O)c1cc([N+](=O)[O-])c(Sc2ccccc2N)s1`, the cell count worked out at 1180 cells and the nuclear translocation activity was -2.4% (inactive).
For `Cc1cc(C(=O)OCC(=O)NCc2ccco2)c(C)n1-c1ccccc1`, in that order: 337 cells and 94.1% (active).
For `COc1ccc(CCNC(=O)C(=O)Nc2ccc3nc4n(c(=O)c3c2)CCCCC4)cc1OC`, in that order: 1400 cells and 0.2% (inactive).
For `O=C(NCC1CCCO1)c1ccccc1-c1nc(-c2ccccc2Cl)no1` (stereo not given), in that order: 1310 cells and 0% (inactive).
Consider `O=C(Cn1cnc2cc([N+](=O)[O-])ccc2c1=O)NC(=O)NCc1ccccc1`, for which the cell count came to 1320 cells and the nuclear translocation activity is -2.1% (inactive).
In the same order, the values of `CCCC(=O)Nc1nc2ccc(NC(=O)c3cccnc3)cc2s1` are 895 cells and -0.7% (inactive).
For `COc1ccc(-n2nnnc2-c2nc3ccccc3s2)cc1`, in that order: 953 cells and 0.1% (inactive).
Regarding `Cc1cc(-c2n[nH]c(=S)n2/N=C/c2ccco2)n[nH]1`, the cell count is 1280 cells and the nuclear translocation activity is -0.9% (inactive).
For `COC(=O)c1c(C)oc(C)c1S(=O)(=O)Nc1ccc(C(C)C)cc1`, in that order: 1320 cells and -1.4% (inactive).
For the compound `Cc1cc(=O)[nH]c2nnnn12`, the cell count amounted to 1080 cells and the nuclear translocation activity is -1.2% (inactive).
For `Cc1ccc(C)c2[nH]c(=O)c(CN(Cc3cccnc3)C(=S)NCc3ccco3)cc12`, in that order: 1320 cells and -1.9% (inactive).
For `COc1ccc2nc(Nc3nc4ccc(NC(C)=O)cc4s3)sc2c1`, the cell count worked out at 875 cells and the nuclear translocation activity was 2.8% (inactive).
In the same order, the values of `COCCNC(=S)N1CCN(C)CC1` are 1380 cells and -0.3% (inactive).
`O=C(NCc1ccco1)C1CCCN1S(=O)(=O)c1ccccc1C(F)(F)F` (stereo not given): the cell count was 1300 cells and the nuclear translocation activity was -0.6% (inactive).
Regarding `COc1ccc(C(=O)n2nc(-c3ccc(C)cc3)nc2N)cc1OC`, the cell count worked out at 579 cells and the nuclear translocation activity was 100% (active).
On to `O=C(NCCc1c[nH]c2ccc(Cl)cc12)c1ccc([N+](=O)[O-])cc1`, for which the cell count was determined as 1380 cells and the nuclear translocation activity is 1.3% (inactive).
For `COc1cc(OC)cc(/C(N)=N/O)c1`, in that order: 1310 cells and 0.5% (inactive).
For `COc1c(N2CCN(C(=S)Nc3ccccc3F)C(C)C2)c(F)cc2c(=O)c(C(=O)O)cn(C3CC3)c12` (stereo not given), the cell count turned out to be 1380 cells and the nuclear translocation activity is 0.4% (inactive).
For `CC[C@]1(O)CC2CN(CCc3c([nH]c4ccccc34)[C@@](C(=O)OC)(c3cc4c(cc3OC)N(C=O)[C@H]3[C@@](O)(C(=O)OC)[C@H](OC(C)=O)[C@]5(CC)C=CCN6CC[C@]43[C@@H]65)C2)C1` (stereo not given in full), in that order: 617 cells and 62.5% (active).
In the same order, the values of `CC(C)(C)NC(=O)/C(=C/c1cccnc1)NC(=O)c1ccco1` are 1310 cells and -0.7% (inactive).
For `Oc1ccc(N=Cc2c(O)ccc3ccccc23)cc1`, in that order: 1240 cells and -1.5% (inactive).
As to `O=C(Nc1cccnc1Oc1ncnc2cc(Cl)ccc12)c1ccc(F)cc1`, the cell count stood at 1330 cells and the nuclear translocation activity is -0.5% (inactive).
Turning to `Cn1nccc1NC(=O)Nc1ccc(OC(F)(F)F)cc1`, the cell count was 1280 cells and the nuclear translocation activity is 0.7% (inactive).
In the same order, the values of `O=C(N/N=C/c1cccc([N+](=O)[O-])c1)c1ccncc1` are 1370 cells and -0.3% (inactive).
In the same order, the values of `CC(C)n1c(=S)[nH]c2cc(C(F)(F)F)ccc21` are 1090 cells and -0.8% (inactive).
In the same order, the values of `COC(=O)c1ccccc1N=Nc1c(C)[nH][nH]c1=O` are 1310 cells and -1.6% (inactive).
Consider `COc1ccc(NC(=O)C2CCC(CNc3c(N4CCCCC4)c(=O)c3=O)CC2)c(OC)c1` (stereo not given), for which the cell count was 1350 cells and the nuclear translocation activity was -0.3% (inactive).
In the same order, the values of `COc1ccc(NC2=CC(=S)NC(C)(C)C2)cc1` are 1130 cells and -1.8% (inactive).
As for `Cc1cc(C(=O)N/N=C/c2ccccc2[N+](=O)[O-])c(C)o1`, the cell count is 1070 cells and the nuclear translocation activity was -0.2% (inactive).
For `CCCC(=O)n1nc(-c2ccccc2)nc1N`, the cell count is 1050 cells and the nuclear translocation activity was 0% (inactive).
In the same order, the values of `COc1ccc(C(=O)N/N=C2\CCS(=O)(=O)c3ccc(F)cc32)cc1OC` are 1320 cells and 0.5% (inactive).
As to `COC(=O)c1cc(N2CCNCC2)nc2ccccc12`, the cell count was 1220 cells and the nuclear translocation activity is 1.7% (inactive).
In the same order, the values of `Nc1nonc1-c1nc2ccccc2n1CCC(=O)O` are 899 cells and -2% (inactive).
`COc1ccc(C(=O)NN(C)c2nc(-c3ccccc3)cc(C)c2S(C)(=O)=O)cc1`: the cell count amounted to 1220 cells and the nuclear translocation activity was -2.1% (inactive).
For `CCCC(=O)Nc1ccc2c(c1)nc(CCNC(=O)c1ccco1)n2C`, in that order: 1400 cells and -1.3% (inactive).
Turning to `COc1ccc(C(=O)CN2C(=O)NC(C)(c3ccc(C)cc3)C2=O)cc1OC` (stereo not given), the cell count came to 931 cells and the nuclear translocation activity is -3.5% (inactive).
In the same order, the values of `CSc1ccc(NC(=O)/C=C/C(=O)O)cc1` are 1010 cells and 2.1% (inactive).
For `CCc1ccccc1NC(=O)CSc1nnc(CCNC(=O)OC(C)(C)C)o1`, in that order: 1310 cells and 1% (inactive).
In the same order, the values of `Cc1ccc(S(=O)(=O)N(C)CC(=O)OCC(=O)Nc2ccccc2)cc1` are 1320 cells and -1.1% (inactive).
`COC(OC)c1ccnc(SCc2ccccc2Cl)n1`: the cell count stood at 1270 cells and the nuclear translocation activity is -2.6% (inactive).
Regarding `CCOc1cc(/C=C(\C#N)c2nc(-c3cccs3)c(NC(C)=O)s2)ccc1O`, the cell count is 77 cells and the nuclear translocation activity was 68.9% (active).
For `N/C(=N\OC(=O)CCn1cccc(C(F)(F)F)c1=O)c1ccc(OC(F)(F)F)cc1`, in that order: 1280 cells and -1.4% (inactive).
On to `Cc1ccc(S(=O)(=O)N2CCCC2CO)cc1` (stereo not given), for which the cell count was 831 cells and the nuclear translocation activity is -0.4% (inactive).
In the same order, the values of `CN(NC(=O)c1ccccc1)c1nc2ccccc2nc1C(F)(F)F` are 965 cells and 6.3% (inactive).
For `Cc1ccc(/C=N/NC(=O)COc2ccccc2-c2ccccc2)cc1`, in that order: 162 cells and 107% (active).
For `O=[N+]([O-])c1ccc(N=Cc2c(O)ccc3ccccc23)cc1`, in that order: 1330 cells and 0.8% (inactive).
Turning to `COc1ccc(CCN2C(=O)CC(N3CCC(C(N)=O)CC3)C2=O)cc1OC` (stereo not given), the cell count stood at 1240 cells and the nuclear translocation activity was 0.6% (inactive).
Consider `COC(=O)c1sccc1NN1C(=O)c2ccccc2C1=O`, for which the cell count was 1180 cells and the nuclear translocation activity was -1.9% (inactive).
For `O=C(N/N=C/c1ccc([N+](=O)[O-])cc1)c1c[nH]c2ccccc12`, in that order: 1150 cells and -1.5% (inactive).
For `O=C(O)C1CCN(C(=O)c2cc(F)cc3c2OCOC3)CC1`, in that order: 1200 cells and -2.6% (inactive).
For `O=C(O)CC1(CC(=O)Nc2cccc(C(F)(F)F)c2)CCCC1`, in that order: 1260 cells and 0.5% (inactive).
For the compound `COc1ccc(S(=O)(=O)N(CC(=O)N/N=C/c2ccccc2C(=O)O)c2ccccc2OC)cc1`, the cell count was 1300 cells and the nuclear translocation activity was -0.3% (inactive).
For `Cc1ccc(-c2nc3ccccc3[nH]c2=O)cc1`, in that order: 1310 cells and 2.5% (inactive).
For `COc1cc2c(cc1OC)C(/C=C/c1ccco1)=NCC2`, in that order: 1310 cells and 2% (inactive).
For `O=C(NNC(=S)Nc1ccc(F)cc1)[C@H]1C[C@@H]1c1ccccc1`, in that order: 1360 cells and -0.2% (inactive).
With `O=C(NCC1CCCO1)c1cc(-c2ccccc2)nc2ccccc12` (stereo not given), the cell count worked out at 1120 cells and the nuclear translocation activity was -2% (inactive).
In the same order, the values of `O=C(NCCN1CCN(Cc2ccccc2)CC1)c1cc2c(=O)[nH]c3ccccc3c2s1` are 1180 cells and -3.9% (inactive).
Turning to `O=[N+]([O-])/C=C1\CCCCCN1`, the cell count amounted to 1320 cells and the nuclear translocation activity was 0% (inactive).
For `O=C(N/N=C/c1cccc2cccnc12)[C@H]1C[C@@H]1c1ccccc1`, in that order: 1300 cells and 2.9% (inactive).
For `COc1ccc(Cc2nnc(NC(=O)c3cc(OC)c(OC)c(OC)c3)s2)cc1OC`, in that order: 371 cells and 53.4% (active).
Turning to `O=c1[nH]nc(SCCS(=O)(=O)c2ccc(F)cc2)n1-c1ccccc1C(F)(F)F`, the cell count worked out at 1270 cells and the nuclear translocation activity is 2.8% (inactive).
For `CSc1nc(N(C)NC(=O)c2cccc(C)c2)c2ccccc2n1`, in that order: 751 cells and 97.3% (active).
In the same order, the values of `CC/C=C/C(=O)N1CC2(CC(c3cccc(NC(=O)CC)c3)=NO2)C[C@H]1C(N)=O` (stereo not given in full) are 1030 cells and 0.6% (inactive).
For the compound `CC(C)Cc1ccc(C(C)C(=N)N)cc1` (stereo not given), the cell count was determined as 1310 cells and the nuclear translocation activity was 1.1% (inactive).

Values taken from PubChem BioAssay AID1665 (Sanford-Burnham Center for Chemical Genomics, 2009).
